Data as given in ChEMBL document CHEMBL1156079, “Imidazoquines as antimalarial and antipneumocystis agents” (J Med Chem, 2009).
pIC50: −log10 of the molar value. Converted amounts (≈) assume the structure as drawn.

Tested on: Plasmodium berghei
Experiment: (§1) Antiplasmodial activity against Plasmodium berghei ANKA infected in BALB/c mice (Mus musculus) assessed as parasite-transmission to Anopheles stephensi after feeding on infected mice (Mus musculus) at 10 umol/kg, intraperitoneally administered 4 days after infection measured 10 days after 2 hrs of mosquito feeding by transmission-blocking activity assay relative to control
Type: functional
Details: not given
Procedure, shortened: (§2)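 Balb/C mice infected with P. berghei ANKA; after 4 days, once gametocytes were seen on Giemsa blood films, groups of six got one intraperitoneal dose (10 or 50 μmol/kg; PBS controls). At 2 h, anesthetized mice fed ca. 50 glucose-starved female An. stephensi for 2 h. Ten days later, 10 mosquitoes per cage dissected; midgut oocysts counted, giving % infected mosquitoes and mean oocysts per mosquito.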

SMILES | Activity
COc1cc(NC(C)CCCN2C(=O)CN(C(=O)[C@H](N)CCSC)C2(C)C)c2ncccc2c1 (some centres undefined) | 47.1%
COc1cc(NC(C)CCCN)c2ncccc2c1 (centres undefined) [PRIMAQUINE] | 40%
COc1cc(NC(C)CCCN2C(=O)CN(C(=O)[C@@H](C)N)C2(C)C)c2ncccc2c1 (some centres undefined) | 67.9%

Tested on: Plasmodium berghei
Experiment: as §1, with “at 50” for “at 10”
Type: functional
Details: not given
Procedure, shortened: as §2

SMILES | Activity
COc1cc(NC(C)CCCN2C(=O)CN(C(=O)[C@H](N)CCSC)C2(C)C)c2ncccc2c1 (some centres undefined) | 26.4%
COc1cc(NC(C)CCCN)c2ncccc2c1 (centres undefined) [PRIMAQUINE] | 2.9%
COc1cc(NC(C)CCCN2C(=O)CN(C(=O)[C@@H](C)N)C2(C)C)c2ncccc2c1 (some centres undefined) | 40.1%

Tested on: not listed separately
Experiment: Solubility in water
Type: physicochemical
Details: buffer

SMILES | solubility
COc1cc(NC(C)CCCN)c2ncccc2c1 (centres undefined) [PRIMAQUINE] | 56.4 µg/mL (≈ 217 µM)

Same assay, conditions: water

SMILES | solubility
COc1cc(NC(C)CCCN2C(=O)CN(C(=O)[C@H](N)CCSC)C2(C)C)c2ncccc2c1 (some centres undefined) | 11.7 µg/mL (≈ 24 µM)
COc1cc(NC(C)CCCN2C(=O)CN(C(=O)[C@@H](C)N)C2(C)C)c2ncccc2c1 (some centres undefined) | 120 µg/mL (≈ 281 µM)

Tested on: not listed separately
Experiment: Octanol/water partition coefficient, log P of the compound
Type: physicochemical
Details: not given

SMILES | logP
COc1cc(NC(C)CCCN2C(=O)CN(C(=O)[C@H](N)CCSC)C2(C)C)c2ncccc2c1 (some centres undefined) | 2.94
COc1cc(NC(C)CCCN)c2ncccc2c1 (centres undefined) [PRIMAQUINE] | 2.76
COc1cc(NC(C)CCCN2C(=O)CN(C(=O)[C@@H](C)N)C2(C)C)c2ncccc2c1 (some centres undefined) | 2.49

Tested on: not listed separately
Experiment: Chemical stability by HPLC analysis
Type: physicochemical
Details: not given

SMILES | Stability
COc1cc(NC(C)CCCN2C(=O)CN(C(=O)[C@H](N)CCSC)C2(C)C)c2ncccc2c1 (some centres undefined) | Stable
COc1cc(NC(C)CCCN2C(=O)CN(C(=O)[C@@H](C)N)C2(C)C)c2ncccc2c1 (some centres undefined) | Stable

Tested on: Plasmodium falciparum
Experiment: Antiplasmodial activity against chloroquine-resistant blood stage Plasmodium falciparum W2 after 48 hrs by FACS analysis
Type: functional, organism-based
Details: W2, 48 h

SMILES | pIC50
COc1cc(NC(C)CCCN2C(=O)CN(C(=O)[C@H](N)CCSC)C2(C)C)c2ncccc2c1 (some centres undefined) | 4.90

Tested on: Plasmodium berghei
Experiment: Antiplasmodial activity against liver-stage GFP expressing Plasmodium berghei sporozoites infected in human HuH7 cells assessed as inhibition of parasite schizonts development after 48 hrs by FACS analysis
Type: functional, organism-based
Details: Huh-7

SMILES | Activity
COc1cc(NC(C)CCCN2C(=O)CN(C(=O)[C@H](N)CCSC)C2(C)C)c2ncccc2c1 (some centres undefined) | Dose-dependent effect
COc1cc(NC(C)CCCN2C(=O)CN(C(=O)[C@@H](C)N)C2(C)C)c2ncccc2c1 (some centres undefined) | Dose-dependent effect

Same assay, conditions: Huh-7, Liver

SMILES | pIC50
COc1cc(NC(C)CCCN2C(=O)CN(C(=O)[C@H](N)CCSC)C2(C)C)c2ncccc2c1 (some centres undefined) | 4.51
COc1cc(NC(C)CCCN2C(=O)CN(C(=O)[C@@H](C)N)C2(C)C)c2ncccc2c1 (some centres undefined) | 5.00

Tested on: Pneumocystis carinii
Experiment: Antipneumocystis activity against Pneumocystis carinii assessed as reduction in parasite ATP content after 24 hrs by luciferin-luciferase assay
Type: functional, organism-based
Details: not given
Procedure, shortened: (§3)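 P. carinii from immunosuppressed, intratracheally inoculated Long Evans and Brown Norway rats, 10⁸ nuclei/ml in supplemented RPMI 1640 with 20% calf serum, pH 7.5–8.0, 380 mOsm. Compounds added in DMSO (final <0.2% v/v). Incubated at 35 °C, 10% CO₂, with daily medium change; sampled at 24, 48 and 72 h. ATP measured by luciferin-luciferase as % of untreated control; triplicate wells across isolation batches, three readings each.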

SMILES | pIC50
COc1cc(NC(C)CCCN2C(=O)CN(C(=O)[C@H](N)CCSC)C2(C)C)c2ncccc2c1 (some centres undefined) | 4.62
COc1cc(NC(C)CCCN)c2ncccc2c1 (centres undefined) [PRIMAQUINE] | 4.74
COc1cc(NC(C)CCCN2C(=O)CN(C(=O)[C@@H](C)N)C2(C)C)c2ncccc2c1 (some centres undefined) | 4.40

Tested on: Pneumocystis carinii
Experiment: Antipneumocystis activity against Pneumocystis carinii assessed as reduction in parasite ATP content after 48 hrs by luciferin-luciferase assay
Type: functional, organism-based
Details: not given
Procedure, shortened: as §3

SMILES | pIC50
COc1cc(NC(C)CCCN2C(=O)CN(C(=O)[C@H](N)CCSC)C2(C)C)c2ncccc2c1 (some centres undefined) | 4.88
COc1cc(NC(C)CCCN)c2ncccc2c1 (centres undefined) [PRIMAQUINE] | 5.07
COc1cc(NC(C)CCCN2C(=O)CN(C(=O)[C@@H](C)N)C2(C)C)c2ncccc2c1 (some centres undefined) | 4.73

Tested on: Pneumocystis carinii
Experiment: Antipneumocystis activity against Pneumocystis carinii assessed as reduction in parasite ATP content after 72 hrs by luciferin-luciferase assay
Type: functional, organism-based
Details: not given
Procedure, shortened: as §3

SMILES | pIC50
COc1cc(NC(C)CCCN2C(=O)CN(C(=O)[C@H](N)CCSC)C2(C)C)c2ncccc2c1 (some centres undefined) | 5.15
COc1cc(NC(C)CCCN)c2ncccc2c1 (centres undefined) [PRIMAQUINE] | 5.46
COc1cc(NC(C)CCCN2C(=O)CN(C(=O)[C@@H](C)N)C2(C)C)c2ncccc2c1 (some centres undefined) | 5.08

Tested on: Pneumocystis carinii
Experiment: Antipneumocystis activity against Pneumocystis carinii assessed as reduction in parasite ATP content after 24 to 72 hrs by luciferin-luciferase assay
Type: functional, organism-based
Details: not given
Procedure, shortened: as §3

SMILES | Activity
COc1cc(NC(C)CCCN2C(=O)CN(C(=O)[C@H](N)CCSC)C2(C)C)c2ncccc2c1 (some centres undefined) | Dose-dependent effect
COc1cc(NC(C)CCCN)c2ncccc2c1 (centres undefined) [PRIMAQUINE] | Dose-dependent effect
COc1cc(NC(C)CCCN2C(=O)CN(C(=O)[C@@H](C)N)C2(C)C)c2ncccc2c1 (some centres undefined) | Dose-dependent effect

Tested on: Pneumocystis carinii
Experiment: Antipneumocystis activity against Pneumocystis carinii assessed as reduction in parasite ATP content at < 0.2% v/v by luciferin-luciferase assay
Type: functional, organism-based
Details: TDE = time-dependent effect

SMILES | Activity
COc1cc(NC(C)CCCN2C(=O)CN(C(=O)[C@H](N)CCSC)C2(C)C)c2ncccc2c1 (some centres undefined) | tde
COc1cc(NC(C)CCCN)c2ncccc2c1 (centres undefined) [PRIMAQUINE] | tde
COc1cc(NC(C)CCCN2C(=O)CN(C(=O)[C@@H](C)N)C2(C)C)c2ncccc2c1 (some centres undefined) | tde

Tested on: A549
Experiment: Cytotoxicity against human A549 cells after 72 hrs
Type: cell-based
Details: A549, 72 h

SMILES | pIC50
COc1cc(NC(C)CCCN2C(=O)CN(C(=O)[C@H](N)CCSC)C2(C)C)c2ncccc2c1 (some centres undefined) | 5.10
COc1cc(NC(C)CCCN)c2ncccc2c1 (centres undefined) [PRIMAQUINE] | < 4.00
COc1cc(NC(C)CCCN2C(=O)CN(C(=O)[C@@H](C)N)C2(C)C)c2ncccc2c1 (some centres undefined) | 5.11

Species: Homo sapiens
Experiment: Half life in human plasma by HPLC analysis
Details: not given

SMILES | half-life
COc1cc(NC(C)CCCN2C(=O)CN(C(=O)[C@H](N)CCSC)C2(C)C)c2ncccc2c1 (some centres undefined) | > 72 h
COc1cc(NC(C)CCCN2C(=O)CN(C(=O)[C@@H](C)N)C2(C)C)c2ncccc2c1 (some centres undefined) | > 72 h
